Experimental data reported in ChEMBL document CHEMBL1275530, “Aspergillus fumigatus forms biofilms with reduced antifungal drug susceptibility on bronchial epithelial cells” (2008).
Converted amounts (≈) assume the structure as drawn. *1 amine or outer side, *2 acyl side, *3 side chain or, on linkers, in order; H or OH if unused. Where a SMILES comes first, the peptide text is derived from it. Bridges are numbered along the chain shown (N, C = ends). [ ]: non-standard residue; d: D form. The star is where a group is joined. hTyr(3S-OH,4S-OH,3'-OSO3H) = N[C@H](C(=O)O)[C@H](O)[C@@H](O)c1ccc(O)c(OS(=O)(=O)O)c1; Orn(4R-OH,5R-OH) = O=C([C@H](C[C@@H](O)[C@@H](O)N[*:3])N[*:1])[*:2]; Pro(3S-OH,4S-Me) = C[C@H]1CN[C@H](C(=O)O)[C@H]1O; X1 = CCCCCOc1ccc(-c2cc(-c3ccc(C(=O)*)cc3)no2)cc1; Gln(3R-OH) = NC(=O)C[C@@H](O)[C@H](N)C(=O)O; Hyp = O=C(O)[C@@H]1C[C@@H](O)CN1

Tests used:
Type in all cases: functional
Aspergillus fumigatus [1] = assay: Antifungal activity against Aspergillus fumigatus ATCC 9197 grown as planktonic cell on polystyrene after 48 hrs by broth microdilution method; settings: ATCC 9197, 48 h
How it was run: (§1)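 CLSI M38-A broth microdilution on planktonic conidia, with drugs added at once and end points read at 24 h and 48 h. Ranges in μg/ml: AMB 0.06 to 32; liposomal AMB, voriconazole, posaconazole, itraconazole, caspofungin and micafungin 0.03 to 16. Inoculum was the same as in the XTT assay. Three repeats.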

Aspergillus fumigatus [2] = assay: Antifungal activity against Aspergillus fumigatus ATCC 9197 grown as biofilm on polystyrene after 24 to 48 hrs by XTT assay
How it was run: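 Biofilm was formed on polystyrene without epithelial cells, starting from 10^6 conidia/ml in MEM plus 10% FCS. Drugs were added after 24–48 h of biofilm growth. After a further 24 h and 48 h, XTT reduction gave MICs at 50% and 90% inhibition of metabolic activity relative to a drug-free control.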

Aspergillus fumigatus [3] = assay: Antifungal activity against Aspergillus fumigatus ATCC 9197 grown as biofilm on CFBE41o cell after 24 to 48 hrs by XTT assay
How it was run: (§2)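 Biofilm grown in PS 96-well plates on confluent 16HBE14o− (1) or CFBE41o− (2) cells on fibronectin/collagen coating. Conidia (10^6/ml) in MEM plus 10% FCS adhered 2 h at 37°C, 5% CO2. Drugs were added after 24–48 h of biofilm growth and incubated another 24 h and 48 h. Sessile MIC was read by XTT as 50% (MIC-2) or 90% (MIC-1) inhibition of metabolic activity versus drug-free control. CFU were also plated. Three repeats.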

Aspergillus fumigatus [4] = assay: Antifungal activity against Aspergillus fumigatus ATCC 9197 grown as planktonic cell on 16HBE cell after 48 hrs by broth microdilution method; settings: ATCC 9197, 48 h; how it was run: as §1
Aspergillus fumigatus [5] = assay: Antifungal activity against Aspergillus fumigatus ATCC 9197 grown as planktonic cell on CFBE41o cell after 48 hrs by broth microdilution method; settings: ATCC 9197, 48 h; how it was run: as §1
Aspergillus fumigatus [6] = assay: Antifungal activity against Aspergillus fumigatus ATCC 9197 grown as biofilm on 16HBE cell after 24 to 48 hrs by XTT assay; how it was run: as §2

C[C@@H]1[C@H](O)[C@@H](C)/C=C/C=C/C=C/C=C/C=C/C=C/C=C/[C@H](O[C@@H]2O[C@H](C)[C@@H](O)[C@H](N)[C@@H]2O)C[C@@H]2O[C@](O)(C[C@@H](O)C[C@@H](O)[C@H](O)CC[C@@H](O)C[C@@H](O)CC(=O)O[C@H]1C)C[C@H](O)[C@H]2C(=O)O [AMPHOTERICIN B]
MIC50 (Aspergillus fumigatus [1]): 1 µg/mL (≈ 1.08 µM)
MIC90 (Aspergillus fumigatus [1]): 1 µg/mL (≈ 1.08 µM)
MIC50 (Aspergillus fumigatus [2]): 8 µg/mL (≈ 8.66 µM)
MIC90 (Aspergillus fumigatus [2]): 16 µg/mL (≈ 17.3 µM)
MIC50 (Aspergillus fumigatus [3]): 4 µg/mL (≈ 4.33 µM)
MIC90 (Aspergillus fumigatus [3]): 8 µg/mL (≈ 8.66 µM)
MIC50 (Aspergillus fumigatus [4]): 0.5 µg/mL (≈ 0.541 µM)
MIC90 (Aspergillus fumigatus [4]): 1 µg/mL (≈ 1.08 µM)
MIC50 (Aspergillus fumigatus [5]): 0.5 µg/mL (≈ 0.541 µM)
MIC90 (Aspergillus fumigatus [5]): 1 µg/mL (≈ 1.08 µM)
MIC50 (Aspergillus fumigatus [6]): 2 µg/mL (≈ 2.16 µM)
MIC90 (Aspergillus fumigatus [6]): 4 µg/mL (≈ 4.33 µM)

CC[C@H](C)C[C@H](C)CCCCCCCCC(=O)N[C@H]1C[C@@H](O)[C@@H](NCCN)NC(=O)[C@@H]2[C@@H](O)CCN2C(=O)[C@H]([C@H](O)CCN)NC(=O)[C@H]([C@H](O)[C@@H](O)c2ccc(O)cc2)NC(=O)[C@@H]2C[C@@H](O)CN2C(=O)[C@H]([C@@H](C)O)NC1=O [CASPOFUNGIN]
MIC50 (Aspergillus fumigatus [3]): > 8 µg/mL
MIC90 (Aspergillus fumigatus [3]): > 8 µg/mL
MIC50 (Aspergillus fumigatus [4]): 0.5 µg/mL (≈ 0.457 µM)
MIC90 (Aspergillus fumigatus [4]): 1 µg/mL (≈ 0.915 µM)
MIC50 (Aspergillus fumigatus [5]): 0.5 µg/mL (≈ 0.457 µM)
MIC90 (Aspergillus fumigatus [5]): 1 µg/mL (≈ 0.915 µM)
MIC50 (Aspergillus fumigatus [6]): > 8 µg/mL
MIC90 (Aspergillus fumigatus [6]): > 8 µg/mL

CCC(C)n1ncn(-c2ccc(N3CCN(c4ccc(OCC5COC(Cn6cncn6)(c6ccc(Cl)cc6Cl)O5)cc4)CC3)cc2)c1=O (stereo unspecified) [ITRACONAZOLE]
MIC50 (Aspergillus fumigatus [1]): 0.5 µg/mL (≈ 0.709 µM)
MIC90 (Aspergillus fumigatus [1]): 1 µg/mL (≈ 1.42 µM)
MIC50 (Aspergillus fumigatus [2]): 2 µg/mL (≈ 2.83 µM)
MIC90 (Aspergillus fumigatus [2]): 4 µg/mL (≈ 5.67 µM)
MIC50 (Aspergillus fumigatus [3]): 1 µg/mL (≈ 1.42 µM)
MIC90 (Aspergillus fumigatus [3]): 2 µg/mL (≈ 2.83 µM)
MIC50 (Aspergillus fumigatus [4]): 0.125 µg/mL (≈ 0.177 µM)
MIC90 (Aspergillus fumigatus [4]): 0.25 µg/mL (≈ 0.354 µM)
MIC50 (Aspergillus fumigatus [5]): 0.125 µg/mL (≈ 0.177 µM)
MIC90 (Aspergillus fumigatus [5]): 0.25 µg/mL (≈ 0.354 µM)
MIC50 (Aspergillus fumigatus [6]): 1 µg/mL (≈ 1.42 µM)
MIC90 (Aspergillus fumigatus [6]): 1 µg/mL (≈ 1.42 µM)

CCCCCOc1ccc(-c2cc(-c3ccc(C(=O)N[C@H]4C[C@@H](O)[C@@H](O)NC(=O)[C@@H]5[C@@H](O)[C@@H](C)CN5C(=O)[C@H]([C@H](O)CC(N)=O)NC(=O)[C@H]([C@H](O)[C@@H](O)c5ccc(O)c(OS(=O)(=O)O)c5)NC(=O)[C@@H]5C[C@@H](O)CN5C(=O)[C@H]([C@@H](C)O)NC4=O)cc3)no2)cc1 [MICAFUNGIN] (X1-[Orn(4R-OH,5R-OH)]T[Hyp][hTyr(3S-OH,4S-OH,3'-OSO3H)][Gln(3R-OH)][Pro(3S-OH,4S-Me)]; lactam 1-C)
MIC50 (Aspergillus fumigatus [3]): > 8 µg/mL
MIC90 (Aspergillus fumigatus [3]): > 8 µg/mL
MIC50 (Aspergillus fumigatus [4]): 0.5 µg/mL (≈ 0.394 µM)
MIC90 (Aspergillus fumigatus [4]): 1 µg/mL (≈ 0.787 µM)
MIC50 (Aspergillus fumigatus [5]): 0.5 µg/mL (≈ 0.394 µM)
MIC90 (Aspergillus fumigatus [5]): 1 µg/mL (≈ 0.787 µM)
MIC50 (Aspergillus fumigatus [6]): > 8 µg/mL
MIC90 (Aspergillus fumigatus [6]): > 8 µg/mL

CC[C@@H]([C@H](C)O)n1ncn(-c2ccc(N3CCN(c4ccc(OC[C@@H]5CO[C@@](Cn6cncn6)(c6ccc(F)cc6F)C5)cc4)CC3)cc2)c1=O [POSACONAZOLE]
MIC50 (Aspergillus fumigatus [3]): 1 µg/mL (≈ 1.43 µM)
MIC90 (Aspergillus fumigatus [3]): 2 µg/mL (≈ 2.85 µM)
MIC50 (Aspergillus fumigatus [4]): 0.125 µg/mL (≈ 0.178 µM)
MIC90 (Aspergillus fumigatus [4]): 0.125 µg/mL (≈ 0.178 µM)
MIC50 (Aspergillus fumigatus [5]): 0.125 µg/mL (≈ 0.178 µM)
MIC90 (Aspergillus fumigatus [5]): 0.125 µg/mL (≈ 0.178 µM)
MIC50 (Aspergillus fumigatus [6]): 1 µg/mL (≈ 1.43 µM)
MIC90 (Aspergillus fumigatus [6]): 1 µg/mL (≈ 1.43 µM)

C[C@@H](c1ncncc1F)[C@](O)(Cn1cncn1)c1ccc(F)cc1F [VORICONAZOLE]
MIC50 (Aspergillus fumigatus [3]): 1 µg/mL (≈ 2.86 µM)
MIC90 (Aspergillus fumigatus [3]): 2 µg/mL (≈ 5.73 µM)
MIC50 (Aspergillus fumigatus [4]): 0.125 µg/mL (≈ 0.358 µM)
MIC90 (Aspergillus fumigatus [4]): 0.125 µg/mL (≈ 0.358 µM)
MIC50 (Aspergillus fumigatus [5]): 0.125 µg/mL (≈ 0.358 µM)
MIC90 (Aspergillus fumigatus [5]): 0.125 µg/mL (≈ 0.358 µM)
MIC50 (Aspergillus fumigatus [6]): 1 µg/mL (≈ 2.86 µM)
MIC90 (Aspergillus fumigatus [6]): 1 µg/mL (≈ 2.86 µM)
